Calls of active or inactive are those of the source. The rule behind the calls is not given here.
Columns and labels:
B2 bradykinin receptor [1] = molecular target: T1, B2 bradykinin receptor (Homo sapiens, UniProt P30411); experiment: Displacement of [3H]-Bradykinin from human bradykinin B2 receptor expressed in CHO cells membrane after 60 mins by scintillation counting; format: cell membranes
T1 sequence (P30411 whole entry): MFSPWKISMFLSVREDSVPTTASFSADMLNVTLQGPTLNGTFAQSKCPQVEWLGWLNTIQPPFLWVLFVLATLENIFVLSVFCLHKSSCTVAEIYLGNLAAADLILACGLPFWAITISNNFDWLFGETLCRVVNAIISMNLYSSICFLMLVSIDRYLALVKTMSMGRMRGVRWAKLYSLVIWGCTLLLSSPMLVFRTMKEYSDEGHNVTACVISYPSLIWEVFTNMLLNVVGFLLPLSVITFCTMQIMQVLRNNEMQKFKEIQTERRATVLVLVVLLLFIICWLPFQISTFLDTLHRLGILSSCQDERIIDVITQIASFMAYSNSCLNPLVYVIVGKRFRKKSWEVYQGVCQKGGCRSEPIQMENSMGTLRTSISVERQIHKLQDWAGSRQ

B2 bradykinin receptor [2] = molecular target: T1, B2 bradykinin receptor; experiment: Antagonist activity at human bradykinin B2 receptor expressed in dhfr-deficient CHO cells assessed as inhibition of bradykinin-induced inositol monophosphate accumulation preincubated for 15 mins prior bradykinin induction measured after 40 mins by liquid scintillation spectrometry; format: functional, cell-based; conditions: read-out: pA2 (converted)
Summary of the method: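 CHOdhfr-/hB2R cells (1.8×10^5/well) plated overnight at 37 °C, labelled 24 h with myo-[3H]inositol (1 uCi/well). Antagonist pre-incubation 15 min, then BK 1×10^-11 to 1×10^-5 M for 40 min at 37 °C in Hepes pH 7.4 buffer with 25 mM LiCl. IP1 radioactivity by liquid scintillation. Agonist curves fitted for EC50; pA2 = log(CR−1) − log[antagonist].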

B1 bradykinin receptor = molecular target: T2, B1 bradykinin receptor (Homo sapiens, UniProt P46663); experiment: Displacement of [3H][desArg9]Lys-Bradykinin from human bradykinin B1 receptor expressed in CHO cells; format: cell-based
T2 sequence (P46663 whole entry): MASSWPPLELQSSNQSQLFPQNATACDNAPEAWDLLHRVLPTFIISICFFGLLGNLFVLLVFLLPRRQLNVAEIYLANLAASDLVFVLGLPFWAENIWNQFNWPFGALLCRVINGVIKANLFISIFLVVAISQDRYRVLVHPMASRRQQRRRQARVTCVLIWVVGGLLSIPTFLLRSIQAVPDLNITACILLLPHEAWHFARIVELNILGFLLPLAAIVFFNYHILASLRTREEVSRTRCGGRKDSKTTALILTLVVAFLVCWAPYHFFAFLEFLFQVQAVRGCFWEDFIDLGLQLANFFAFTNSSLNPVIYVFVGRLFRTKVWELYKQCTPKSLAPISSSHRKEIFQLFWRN

Cavia porcellus = experiment: Inhibition of bradykinin-induced bronchoconstriction in anesthetized Dunkin-Hartley guinea pig at […], it 5 mins prior bradykinin-induction for every 30 mins up to 210 mins; format: functional, organism-based
Summary of the method: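 Anaesthetized male Dunkin Hartley guinea pigs, 350–400 g. Compound given intratracheally, then repeated iv BK challenges (10 nmol/kg) with bronchoconstriction recorded.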

B2 bradykinin receptor [3] = molecular target: T3, B2 bradykinin receptor (Cavia porcellus, UniProt O70526); experiment: Antagonist activity at guinea pig bradykinin B2 receptor in longitudinal smooth muscle assessed as inhibition of bradykinin-induced contractile responses; format: functional; conditions: read-out: pA2 (converted)
T3 sequence (O70526 whole entry): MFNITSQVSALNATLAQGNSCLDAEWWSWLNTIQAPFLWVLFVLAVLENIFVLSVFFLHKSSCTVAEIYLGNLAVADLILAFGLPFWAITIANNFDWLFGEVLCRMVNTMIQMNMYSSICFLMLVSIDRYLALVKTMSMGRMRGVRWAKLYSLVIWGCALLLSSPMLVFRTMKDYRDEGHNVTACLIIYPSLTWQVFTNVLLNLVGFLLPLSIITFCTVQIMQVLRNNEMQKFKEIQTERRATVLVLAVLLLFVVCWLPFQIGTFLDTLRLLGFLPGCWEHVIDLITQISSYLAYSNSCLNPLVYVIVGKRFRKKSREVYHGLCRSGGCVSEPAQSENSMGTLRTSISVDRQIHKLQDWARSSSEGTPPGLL

- Ki (B2 bradykinin receptor [1]): 0.0794 nM
- Kb (B2 bradykinin receptor [2]): 0.316 nM
- Ki (B1 bradykinin receptor): > 10000 nM
- Kb (B2 bradykinin receptor [3]): 0.0631 nM
Structure (SMILES): Cc1cc(C)c2cccc(OCc3c(Cl)ccc(S(=O)(=O)NC4(C(=O)N5CCN(C(=O)CCCC[N+](C)(C)C)CC5)CCOCC4)c3Cl)c2n1
- inhibition (Cavia porcellus): inactive

From ChEMBL document CHEMBL1955756, “Design and synthesis of novel sulfonamide-containing bradykinin hB(2) receptor antagonists. Synthesis and structure-relationships of α,α-tetrahydropyranylglycine” (Bioorg Med Chem, 2012)
